# A selection: hits, their analogues and other compounds. The true share with any hit is near 1.8%.
# TCR CD3 inh: inhibitors of human TCR-CD3 interaction, primary screen, biochemical, fluorescence, TAMRA-labeled TCR probe; T-cell receptor (TCR); inhibition, % at 9.4 µM; actives 0.37% (n = 360,000); in the data active means inhibition above about 19%;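 further: recombinant mutant TCR 2C K166C tagged with TAMRA read by polarization; 0% = receptor in buffer alone and 100% = receptor with positive control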
# SIAE inh: human SIAE inhibitors, primary screen, biochemical, fluorescence polarization, FP-Rh probe, 1536-well HTS; inhibition, % at 9.66 µM; Sialate O-acetylesterase (Homo sapiens), Q9HAT2; actives 0.69% (n = 370,000); SIAE FP-Rh probe binding;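 active means inhibition above a cutoff: mean of compounds within the control limits plus 3 SD of those, cut at about 17% in these data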;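 further: 0% = plate median of compound wells and 100% = probe without SIAE protein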
# Fam108B inh: mouse Fam108B serine hydrolase inhibitors, primary screen, counter-screen for RBBP9 inhibitor project, biochemical, fluorescence polarization; recombinant Fam108B, FP-Rh probe fluorescence polarization; inhibition, % at 9.51 µM; actives 0.33% (n = 300,000); AID 1947, 2009;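 active means inhibition above the screen mean inhibition plus 3 SD, computed separately per campaign, cut at about 18% in these data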;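 further: inhibitors lower polarization as less probe binds the enzyme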
# mABHD4 FP: ABHD4 inhibitors, primary screen, biochemical, fluorescence polarization, mouse; actives 0.54% (n = 370,000); (Lyso)-N-acylphosphatidylethanolamine lipase (Mus musculus), Q8VD66; purified mABHD4, FP-Rh probe fluorescence polarization; inhibition, % at 8.92 µM;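 active means inhibition exceeding the mean over every tested compound plus 3 SD, cut at about 30% in these data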;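 further: 0% = plate median of compound wells and 100% = S159A mutant with DMSO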
# Target sequence (Q8VD66 whole entry, looked up): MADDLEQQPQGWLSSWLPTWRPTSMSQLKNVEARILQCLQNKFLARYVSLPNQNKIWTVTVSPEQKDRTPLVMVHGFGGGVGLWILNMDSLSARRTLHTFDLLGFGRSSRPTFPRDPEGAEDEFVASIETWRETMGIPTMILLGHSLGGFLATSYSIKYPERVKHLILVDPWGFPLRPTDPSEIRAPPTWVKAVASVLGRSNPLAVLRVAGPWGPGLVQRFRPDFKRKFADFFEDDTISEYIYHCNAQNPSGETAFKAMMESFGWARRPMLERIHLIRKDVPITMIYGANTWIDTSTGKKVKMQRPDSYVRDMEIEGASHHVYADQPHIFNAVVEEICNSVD
#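 Assay system: wild-type mouse ABHD4 protein; compound: single nominal dose of 8.92 µM, 0.89% DMSO final; schedule: 45 min + 60 min at 25 °C; measured by: FP readout, ex 525 nm / em 598 nm; evaluation: % inhibition of FP-Rh probe binding versus controls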
# PME-1 primary: PME-1 inhibitors via competitive probe labeling, primary screen, biochemical, fluorescence polarization, FP-Rh probe, HTS | recombinant PME-1 | inhibition, % at 5.9 µM | actives 0.53% (n = 320,000) | AID 2130, 2009;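 active means inhibition above the campaign mean of all compounds plus 3 SD, cut at about 26% in these data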;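 further: competitive labeling of PME-1 active site by serine hydrolase directed probe; 0% = PME-1 with DMSO and 100% = wells lacking PME-1 enzyme; inhibitors block probe labeling so polarization falls and inhibition rises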
# HTRA1 inh: HTRA1 serine protease inhibitors, primary screen, biochemical, fluorescence polarization, HTS. Q92743. recombinant HTRA1, FP-rhodamine activity-based probe. inhibition, % at 5.96 µM. actives 0.5% (n = 340,000); in the data active means inhibition above about 36%;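 further: 0% = enzyme with DMSO and 100% = wells lacking enzyme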
# SIAE inh conf: human SIAE inhibitors, retest, confirmation, biochemical, fluorescence polarization, FP-Rh probe, triplicate. inhibition, % at 9.66 µM. actives 13% (n = 2,300). shares compounds with SIAE inh. SIAE FP-Rh activity-based probe;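 active means mean inhibition of the replicates above the hit cutoff set in the primary screen, cut at about 17% in these data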;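 further: 0% = SIAE with DMSO and probe and 100% = probe without SIAE; inhibitors lower polarization as more probe stays unbound to SIAE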
# The depositor's hits bear a star; . = no result given.
SMILES,TCR CD3 inh,SIAE inh,Fam108B inh,mABHD4 FP,PME-1 primary,HTRA1 inh,SIAE inh conf
O=C(NC1CCC1)c1ccc(C#CC2CC2)c[n+]1[O-],.,9.5,.,-5.1,.,.,.
CC(C)c1ccc(NC(=O)/C(C#N)=C/c2ccncc2)cc1,-3.9,18.1*,-4.1,3.0,2.6,-5.4,1.4
CCC1(c2ccccc2)NC(=S)N(c2cccc(C)c2C)N1 (configuration not stated),-1.9,17.4*,0.7,3.2,3.5,-3.9,-4.8
CCN(CC)C1=NC=CC(c2ccccc2)=CC1C (configuration not stated),-4.7,28.5*,-2.5,-7.1,5.8,2.3,-3.3
COc1ccccc1N=Nc1nc(-c2ccccc2)c(-c2ccccc2)[nH]1,4.8,13.3,5.1,-102.0,8.7,5.2,.
COc1ccc(N2CCN(C(=O)CN3CCN(c4nc(-c5ccc(F)cc5)cs4)CC3)CC2)cc1,5.0,28.1*,5.3,-1.1,5.0,4.7,5.6
O=[N+]([O-])c1ccc(Cl)c(/C=N/n2c(COc3ccccc3)n[nH]c2=S)c1,6.9,10.3,2.5,-6.7,1.6,4.6,.
CCC(=O)Nc1nc(C)c(-c2csc(Nc3cccc(C(=O)O)c3)n2)s1,6.1,-22.8,-1.6,24.1,2.1,4.4,.
CN(CCCOC(=O)c1cc2ccccc2o1)C1CN(Cc2cn(Cc3ccccc3C(F)(F)F)nn2)S(=O)(=O)C1 (configuration not stated),.,-2.8,.,-1.2,.,.,.
O=C(CN1CCN(c2ccccc2O)CC1)NC(c1ccccc1)c1ccccc1,-1.3,18.2*,-2.1,-7.4,9.5,-7.8,3.8
COCCNc1nc(NCc2ccc(NC(C)=O)cc2)c2sc(-c3ccccc3)cc2n1,-10.0,27.0*,.,22.2,.,.,18.0*
COCCN(CC(=O)Nc1cccc(C)c1C)C(=O)c1oc2c(Cl)cccc2c1C,0.8,28.4*,.,-8.0,-1.4,-18.2,-3.8
COCCN(C(=O)COC(=O)/C=C/c1cccs1)c1c(N)n(Cc2ccccc2)c(=O)[nH]c1=O,-0.3,21.3*,1.3,-0.2,-4.1,-1.3,-1.2
O=C(c1cc([N+](=O)[O-])ccc1N1CCCC1)N1CCCCC1,4.3,-5.8,-3.4,-1.2,-7.1,6.2,.
CCN1CCCCC(NC(=O)c2cccc(C(F)(F)F)c2)C1=O (configuration not stated),.,2.7,.,-0.3,.,.,.
CCCc1cc(=O)[nH]c(SCC(=O)NC2(C#N)CCCCC2)n1,-11.7,1.2,.,-3.9,1.9,5.6,.
NS(=O)(=O)c1ccc(N/N=C/C=C/c2ccccc2[N+](=O)[O-])cc1,1.5,23.9*,3.4,3.3,8.7,8.0,0.5
Cc1cc(/C([O-])=C(/C(=S)Nc2ccc(F)cc2)[n+]2ccccc2)c(C)n1Cc1ccccc1Cl,-1.8,21.8*,1.4,7.1,5.3,12.1,-1.8
Cc1c(C(=O)N2CCCCC2)c(S(=O)(=O)N(C)Cc2ccccc2)c(C)n1C,-3.8,22.9*,3.5,3.5,-3.7,-1.6,-1.1
COCCN(C(=O)c1cc(-c2ccco2)nc2ccccc12)c1c(N)n(Cc2ccccc2)c(=O)[nH]c1=O,10.1,42.0*,.,23.4,.,9.9,1.6
COc1ccc(OC)c2c1C(=O)C(Cl)=C(Cl)C2=O,-3.8,10.4,-1.3,23.8,2.5,-0.3,.
COc1ccc(/C=C2/C(=O)ON=C2C)cc1Cl,-2.4,21.6*,-0.7,4.2,-3.5,4.5,4.1
Cc1ccccc1OCC(=O)N/N=C/c1ccc([N+](=O)[O-])o1,3.3,5.6,-1.7,27.8,6.1,13.9,.
